# Data reported in ChEMBL document CHEMBL3352584, “Novel DNA gyrase inhibiting spiropyrimidinetriones with a benzisoxazole scaffold: SAR and in vivo characterization” (J Med Chem, 2014).
# Assays:
# [1] = system: Escherichia coli; experiment: Antimicrobial activity against tolC-deficient Escherichia coli by broth microdilution method; assay type: functional
# Procedure, shortened: (§1)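 Broth microdilution following CLSI guidelines. Values under 12.5 μM are averages of three or more replicates.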
# [2] = system: Staphylococcus aureus; experiment: Antimicrobial activity against methicillin-sensitive Staphylococcus aureus ARC516 infected in mouse at 3 to 100 mg/kg/day, ip starting 2 hrs after infection; assay type: functional, organism-based
# Procedure, shortened: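 CD-1 mouse thighs infected with mid-log S. aureus ARC516 at a target inoculum of 5 × 10⁵ CFU. Groups of five received ip compound in DMA:TEG:saline 40/40/20, either q24h or q6h, from 2 h post-infection. Mice were killed 24 h after treatment start and thigh homogenates plated on tryptic soy agar (37 °C overnight) for CFU/g. Neutropenia was induced with ip cyclophosphamide, 150 mg/kg on day −4 and 100 mg/kg on day −1.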
# [3] = system: Streptococcus pyogenes; experiment: Antimicrobial activity against Streptococcus pyogenes by broth microdilution method; assay type: functional; procedure, shortened: as §1
# [4] = Solubility of the compound; assay type: physicochemical
# [5] = molecular target: DNA topoisomerase 2-alpha (Homo sapiens, UniProt P11388); experiment: Inhibition of human topoisomerase 2alpha
# [6] = Clearance in mouse at 3 mg/kg, iv or at 10 mg/kg, po by LC-MS/MS method; assay type: ADME, organism-based; conditions: in vivo
# Procedure, shortened: (§2)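 Male mice (CD-1) or male Wistar Hannover rats, three per experiment, given a 15 min iv infusion at 3 mg/kg or oral dosing at 10 mg/kg. Vehicle was DMA:TEG:saline 40/40/20 for mice and meglumine/cyclodextrin for rats. Serial jugular blood was taken over 0–24 h, plasma analysed by LC-MS/MS, and a noncompartmental analysis used. Mean values are given.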
# [7] = system: Staphylococcus aureus; experiment: Antimicrobial activity against wild-type Staphylococcus aureus 516 by broth microdilution method; assay type: functional; procedure, shortened: as §1
# [8] = system: Staphylococcus aureus; experiment: Antimicrobial activity against Staphylococcus aureus 2375 harboring GyrA S84L mutant, GyrB R144A mutant and ParC S80Y/E84G/V693M mutant and ParE N141S mutant by broth microdilution method; assay type: functional
# [9] = Cmax in Wistar Hannover rat at 500 mg/kg, po dosed once daily for 14 days measured on day 14; assay type: ADME, organism-based; design: dose 500 mg/kg, route oral; conditions: in vivo
# Procedure, shortened: (§3)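 Wistar Hannover rats, 2 males and 2 females per dose, dosed orally once daily for 14 days at 250, 500 or 750 mg/kg/day. Vehicle was 0.2 M meglumine/20% hydroxypropyl-β-cyclodextrin. Blood was sampled on day 14 and exposure measured in blood. Animals were killed after sampling without necropsy.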
# [10] = AUC in Wistar Hannover rat at 250 mg/kg, po dosed once daily for 14 days measured on day 14; assay type: ADME, organism-based; design: dose 250 mg/kg, route oral; conditions: plasma; procedure, shortened: as §3
# [11] = system: Staphylococcus aureus; experiment: Antimicrobial activity against methicillin-sensitive Staphylococcus aureus by broth microdilution method in presence of 50% human serum; assay type: functional
# Procedure, shortened: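 CLSI broth microdilution against methicillin-sensitive S. aureus, run with 50% human serum added to the medium to reflect plasma protein binding. Values under 12.5 μM are averages of three or more replicates.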
# [12] = system: Staphylococcus aureus; experiment: Antimicrobial activity against methicillin-sensitive Staphylococcus aureus ARC516 infected in immunosupressed mouse assessed as reduction in CFU at AUC of 120 ug.hr/mL compound administered as single ip dose starting 2 hrs after infection relative to untreated control; assay type: functional
# Procedure, shortened: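 Mice were made neutropenic with IP cyclophosphamide, 150 mg/kg at day −4 and 100 mg/kg at day −1. CD-1 thighs were then infected with mid-log S. aureus ARC516 (target 5 × 10⁵ CFU). Groups of five received IP compound in DMA:TEG:saline 40/40/20%, starting 2 h post-infection, alongside vehicle controls. At 24 h after treatment start, thigh homogenates were plated on tryptic soy agar (37 °C, overnight) for CFU/g.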
# [13] = molecular target: DNA gyrase (Escherichia coli, UniProt P0AES4+P0AES6); experiment: Inhibition of Escherichia coli DNA gyrase using fluorescence-tagged DNA by fluorescenct polarization assay; assay type: protein-complex assay
# Procedure, shortened: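 E. coli DNA gyrase supercoiling assay. The read-out was differential binding of a fluorescence-tagged DNA to relaxed versus supercoiled DNA, giving IC50.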
# [14] = system: Escherichia coli; experiment: Antimicrobial activity against Escherichia coli by broth microdilution method; assay type: functional; procedure, shortened: as §1
# [15] = system: Staphylococcus aureus; experiment: Inhibition of RNA synthesis in methicillin-sensitive Staphylococcus aureus by [3H]-uridine incorporation assay; assay type: functional, organism-based
# [16] = system: Streptococcus pneumoniae; experiment: Antimicrobial activity against Streptococcus pneumoniae 2485 harboring GyrA S81F mutant, GyrB D160E/T329A mutant and ParC S79F mutant by broth microdilution method; assay type: functional
# [17] = Fraction unbound in human plasma at 10 uM after 16 hrs by LC-MS/MS analysis; assay type: ADME, cell-free
# Procedure, shortened: (§4)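 Compound at 10 μM in human, rat or mouse plasma, equilibrium dialysis against buffer at 37 °C for 16 h. Buffer and plasma concentrations measured by LC-MS/MS, and the free fraction taken from their ratio.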
# [18] = system: Staphylococcus aureus; experiment: Antimicrobial activity against methicillin-sensitive Staphylococcus aureus ARC516 infected in immunosupressed mouse administered as single ip dose starting 2 hrs after infection; assay type: functional, organism-based
# [19] = Clearance in rat at 3 mg/kg, iv or at 10 mg/kg, po by LC-MS/MS method; assay type: ADME, organism-based; conditions: in vivo; procedure, shortened: as §2
# [20] = Toxicity in po dosed Wistar Hannover rat administered administered once daily for 14 days; assay type: organism-based; conditions: in vivo
# Procedure, shortened: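 Repeat-dose oral study in Wistar Hannover rats, three males and three females per group, dosed once daily for 14 days at 0, 250, 500 or 750 mg/kg/day and necropsied on day 15. Endpoints were clinical signs, body weight, food intake, temperature, hematology, plasma chemistry, toxicokinetics, and gross and microscopic pathology.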
# [21] = Cmax in Wistar Hannover rat at 250 mg/kg, po dosed once daily for 14 days measured on day 14; assay type: ADME, organism-based; design: dose 250 mg/kg, route oral; conditions: in vivo; procedure, shortened: as §3
# [22] = Fraction unbound in mouse plasma at 10 uM after 16 hrs by LC-MS/MS analysis; assay type: ADME, cell-free; procedure, shortened: as §4
# [23] = AUC in Wistar Hannover rat at 750 mg/kg, po dosed once daily for 14 days measured on day 14; assay type: ADME, organism-based; design: dose 750 mg/kg, route oral; conditions: plasma; procedure, shortened: as §3
# [24] = Toxicity in po dosed Wistar Hannover rat administered as single dose; assay type: organism-based; conditions: in vivo
# Procedure, shortened: (§5)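 Single-dose oral phase in groups of three male Wistar Hannover rats, at doses up to 1000 mg/kg. Vehicle was 0.2 M meglumine/20% hydroxypropyl-β-cyclodextrin.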
# [25] = system: Rattus norvegicus; experiment: fAUC in Wistar Hannover rat at 500 mg/kg, po dosed once daily for 14 days measured on day 14; assay type: ADME, organism-based; design: dose 500 mg/kg, route oral; conditions: in vivo, 336 h
# [26] = system: Rattus norvegicus; experiment: Toxicity in Wistar Hannover rat at 1000 mg/kg, po administered as single dose; assay type: organism-based; design: dose 1000 mg/kg, route oral; conditions: in vivo; procedure, shortened: as §5
# [27] = system: Staphylococcus aureus; experiment: Antimicrobial activity against methicillin-sensitive Staphylococcus aureus by broth microdilution method; assay type: functional; procedure, shortened: as §1
# [28] = Bioavailability in rat at 3 mg/kg, iv or at 10 mg/kg, po by LC-MS/MS method; assay type: ADME, organism-based; conditions: in vivo; procedure, shortened: as §2
# [29] = system: Streptococcus pneumoniae; experiment: Antimicrobial activity against Streptococcus pneumoniae by broth microdilution method; assay type: functional; procedure, shortened: as §1
# [30] = system: Staphylococcus aureus; experiment: Inhibition of cell wall biosynthesis in methicillin-sensitive Staphylococcus aureus by [14C]-N-acetylglucosamine incorporation assay; assay type: functional, organism-based
# [31] = system: Rattus norvegicus; experiment: fCmax in Wistar Hannover rat at 500 mg/kg, po dosed once daily for 14 days measured on day 14; assay type: ADME, organism-based; design: dose 500 mg/kg, route oral; conditions: in vivo, 336 h
# [32] = system: Streptococcus pneumoniae; experiment: Antimicrobial activity against Streptococcus pneumoniae 2800 harboring GyrB K143I/T172A mutant by broth microdilution method; assay type: functional
# [33] = Fraction unbound in rat plasma at 10 uM after 16 hrs by LC-MS/MS analysis; assay type: ADME, cell-free; procedure, shortened: as §4
# DNA topoisomerase 2-alpha, sequence (P11388 whole entry): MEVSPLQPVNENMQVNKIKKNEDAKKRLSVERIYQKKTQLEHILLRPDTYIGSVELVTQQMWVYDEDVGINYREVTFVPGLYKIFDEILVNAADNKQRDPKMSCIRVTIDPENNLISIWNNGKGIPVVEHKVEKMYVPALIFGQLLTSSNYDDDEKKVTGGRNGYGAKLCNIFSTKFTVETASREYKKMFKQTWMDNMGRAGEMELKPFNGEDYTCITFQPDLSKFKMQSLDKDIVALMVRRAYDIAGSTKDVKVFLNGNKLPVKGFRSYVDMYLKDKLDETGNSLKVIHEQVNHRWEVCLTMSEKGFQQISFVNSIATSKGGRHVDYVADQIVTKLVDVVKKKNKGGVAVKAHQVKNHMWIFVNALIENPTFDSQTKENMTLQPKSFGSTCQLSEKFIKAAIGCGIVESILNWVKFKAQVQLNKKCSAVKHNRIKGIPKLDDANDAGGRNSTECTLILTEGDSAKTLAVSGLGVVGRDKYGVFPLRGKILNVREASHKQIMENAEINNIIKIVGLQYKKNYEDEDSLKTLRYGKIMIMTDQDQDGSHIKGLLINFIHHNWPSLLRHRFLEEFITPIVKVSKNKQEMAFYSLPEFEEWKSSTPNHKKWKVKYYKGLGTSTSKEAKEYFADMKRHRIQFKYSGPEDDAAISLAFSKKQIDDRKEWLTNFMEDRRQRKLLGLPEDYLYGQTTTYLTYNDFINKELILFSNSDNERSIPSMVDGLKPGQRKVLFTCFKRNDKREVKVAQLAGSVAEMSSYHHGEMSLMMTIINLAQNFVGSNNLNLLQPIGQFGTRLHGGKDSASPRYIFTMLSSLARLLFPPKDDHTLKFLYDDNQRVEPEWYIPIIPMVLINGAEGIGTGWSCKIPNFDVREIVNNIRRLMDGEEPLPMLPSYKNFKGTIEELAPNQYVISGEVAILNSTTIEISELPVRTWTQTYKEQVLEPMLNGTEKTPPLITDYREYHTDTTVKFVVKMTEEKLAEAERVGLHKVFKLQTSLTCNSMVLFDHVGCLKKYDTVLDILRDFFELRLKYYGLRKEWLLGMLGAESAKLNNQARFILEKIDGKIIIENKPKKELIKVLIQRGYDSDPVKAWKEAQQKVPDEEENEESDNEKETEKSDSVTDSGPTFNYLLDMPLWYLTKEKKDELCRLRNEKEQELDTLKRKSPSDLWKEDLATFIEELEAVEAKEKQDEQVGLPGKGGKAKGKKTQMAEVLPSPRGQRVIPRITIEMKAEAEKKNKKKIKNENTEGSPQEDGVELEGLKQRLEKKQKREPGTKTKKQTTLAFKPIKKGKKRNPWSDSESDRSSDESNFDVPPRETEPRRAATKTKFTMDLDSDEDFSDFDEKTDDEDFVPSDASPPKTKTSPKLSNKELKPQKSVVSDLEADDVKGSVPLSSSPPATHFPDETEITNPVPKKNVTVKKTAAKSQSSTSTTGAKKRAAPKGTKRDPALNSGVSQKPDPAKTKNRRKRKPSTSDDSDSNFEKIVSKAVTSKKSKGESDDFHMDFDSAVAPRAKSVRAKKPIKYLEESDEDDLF
compound,measurement,setting,value
Cc1noc2c(F)c3c(cc12)CC1(C(=O)NC(=O)NC1=O)[C@H]1[C@H](C)O[C@H](C)CN31,MIC,[1],≤ 0.2 µM
same,Activity,[2],Dose-dependent effect
same,MIC,[3],6.2 µM
same,solubility,[4],> 1000 µM
same,IC50,[5],50 µM
same,clearance,[6],38 mL/min/kg
same,MIC,[7],0.5 µg/mL
same,MIC,[8],0.5 µg/mL
same,Cmax,[9],440 µM
same,AUC at 336 h,[10],2300 µM·h
same,MIC,[11],3.1 µM
same,fold change (FC),[12],3
same,IC50,[13],0.29 µM
same,MIC,[14],45 µM
same,IC50,[15],5 µg/mL
same,MIC,[16],2 µg/mL
same,"fraction unbound at 16 h, 10 µM",[17],0.094
same,Activity,[18],Dose-dependent effect
same,clearance,[19],32 mL/min/kg
same,NOAEL at 336 h,[20],500 mg/kg
same,Cmax,[21],290 µM
same,"fraction unbound at 16 h, 10 µM",[22],0.19
same,AUC at 336 h,[23],4600 µM·h
same,MTD,[24],≤ 750 mg/kg
same,fAUC,[25],700 µM·h
same,Activity,[26],Toxic
same,MIC,[27],1 µM
same,bioavailability,[28],71%
same,MIC,[29],8.8 µM
same,IC50,[30],8 µg/mL
same,fCmax,[31],70 µmol/L
same,MIC,[32],4 µg/mL
same,"fraction unbound at 16 h, 10 µM",[33],0.16
